The experiment addresses T1, Dickkopf-related protein 1 (Homo sapiens, UniProt O94907).
T1 sequence (O94907 whole entry): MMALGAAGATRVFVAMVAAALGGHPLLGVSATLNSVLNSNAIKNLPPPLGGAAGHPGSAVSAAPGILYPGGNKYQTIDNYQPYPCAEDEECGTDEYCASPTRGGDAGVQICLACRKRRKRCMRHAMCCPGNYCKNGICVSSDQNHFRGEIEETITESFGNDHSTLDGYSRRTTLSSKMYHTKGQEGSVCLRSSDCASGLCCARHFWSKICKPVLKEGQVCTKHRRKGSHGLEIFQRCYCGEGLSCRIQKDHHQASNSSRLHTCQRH
The experiment is described as follows: Inhibition of Dkk1-mediated Wnt/beta-catenin signaling in osteosarcoma cells assessed as potentiation of TCF-luciferase response. The method in brief:
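Cells were transfected with a TCF-luciferase response element plus a renilla standard as the control read-out. Agonism was read as increased luciferase light output relative to DMSO alone. EC50 values are the average of at least two experiments run in triplicate.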
With `NC1CCN(c2nccc(-c3ccc4ccccc4c3)n2)CC1` [1-(4-(naphthalen-2-yl)pyrimidin-2-yl)piperidin-4-amine], the half-maximal effective concentration (EC50) turned out to be 1 µM.
Regarding `Cc1ccc(-c2ccnc(Nc3ccc(S(N)(=O)=O)cc3)n2)s1` [4-(4-(5-methylthiophen-2-yl)pyrimidin-2-ylamino)benzenesulfonamide], the EC50 worked out at 7.8 µM.
Consider `NS(=O)(=O)c1ccc(Nc2nccc(-c3ccc4ccccc4c3)n2)cc1` [4-(4-(naphthalen-2-yl)pyrimidin-2-ylamino)benzenesulfonamide], for which the 50% effective concentration (EC50) amounted to 1 µM.
Regarding `Cc1ccc(-c2ccnc(N(C)c3ccc(S(N)(=O)=O)cc3)n2)s1` [4-(methyl(4-(5-methylthiophen-2-yl)pyrimidin-2-yl)amino)benzenesulfonamide], the EC50 was determined as 9.8 µM.
In the case of `NCC1CCN(c2nccc(-c3ccc4ccccc4c3)n2)CC1` [(1-(4-(naphthalen-2-yl)pyrimidin-2-yl)piperidin-4-yl)methanamine], the EC50 was 0.63 µM.
The figure for `CC(=O)NCC1CCN(c2nccc(-c3ccc4ccccc4c3)n2)CC1` [N-((1-(4-(naphthalen-2-yl)pyrimidin-2-yl)piperidin-4-yl)methyl)acetamide] is 1.9 µM.

(Values after BindingDB's records for doi:10.1021/jm9014197 (Wyeth Research, 2009).)
